Results on two compounds are retold here after ChEMBL document CHEMBL1153607, “Synthesis and anti-tumor activities of some new pyridines and pyrazolo[1,5-a]pyrimidines” (Eur J Med Chem, 2009).

In general, IC50 refers to the point on the concentration scale where inhibition reaches its midpoint.

In brackets after ≈: the same amount, converted by molar mass. Activity calls are given as the source filed them. No cut-off for these calls is given here.

What all share (format): functional, cell-based
Assay [1] has as its system MCF7. The assay can be described thus: Antitumor activity against human MCF7 cells assessed as decrease in survival fraction at > 1 ug/ml by SRB assay. In a few lines:
(§1)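 Monolayers seeded at 10⁴ cells/well were allowed to attach overnight, then treated with compound for 48 h at 37 °C, 5% CO₂, with triplicate wells per dose. Cells were fixed and stained with sulforhodamine B, washed with 1% acetic acid, and dye was solubilised in tris–EDTA before absorbance reading. Surviving fraction was plotted against compound concentration for each cell line.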

The subject of assay [2] is MCF7. The assay can be described thus: Antitumor activity against human MCF7 cells after 48 hrs by SRB assay. As to conditions: MCF7, 48 h. In short, it runs like this: (§2)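 Cells seeded at 10⁴/well and left overnight to attach, then exposed to compound for 48 h at 37 °C, 5% CO₂, in triplicate wells per dose. Cells were fixed and stained with sulforhodamine B in acetic acid, washed four times with 1% acetic acid, and bound dye was extracted with tris–EDTA. Absorbance was read on an ELISA reader. IC50 (50% growth inhibition) was taken from the survival curve.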

Assay [3] has as its system MCF7. The assay can be described thus: Antitumor activity against human MCF7 cells assessed as decrease in survival fraction at > 2.5 ug/ml by SRB assay. In short, it runs like this:
as §1
(Sulforhodamine B stains cellular protein and so reports cell mass.)

The subject of assay [4] is HCT-116. Briefly: Antitumor activity against human HCT116 cells after 48 hrs by SRB assay. Particulars: HCT-116, 48 h. In short, it runs like this:
as §2

A further assay has as its system HepG2. The assay can be described thus: Antitumor activity against human HepG2 cells after 48 hrs by SRB assay. As to conditions: HepG2, 48 h. In short, it runs like this:
as §2

Assay [5] has as its system MCF7. The assay can be described thus: Antitumor activity against human MCF7 cells assessed as decrease in survival fraction at 1 ug/ml by SRB assay. In short, it runs like this:
as §1

For assay [6], the system named is HeLa. Briefly: Antitumor activity against human HeLa cells after 48 hrs by SRB assay. In short, it runs like this:
as §2

The test system of assay [7] is HeLa. The assay can be described thus: Antitumor activity against human HeLa cells assessed as decrease in survival fraction at 1 ug/ml by SRB assay. In a few lines:
as §1

Assay [8] deals with HCT-116. Briefly: Antitumor activity against human HCT116 cells assessed as decrease in survival fraction at 1 ug/ml by SRB assay. In short, it runs like this:
as §1

For `N#Cc1ccc(-c2ccc3ccccc3c2)[nH]c1=S`, the outcome in the assay with MCF7 [1], in the assay with MCF7 [3] and with MCF7 [5] was Active. The IC50 with MCF7 [2] turned out to be 0.34 µg/mL (≈ 1.3 µM); in the assay with HCT-116 [4] it was 0.49 µg/mL (≈ 1.87 µM); with HepG2, 1.01 µg/mL (≈ 3.85 µM); in the assay with HeLa [6] it was 0.6 µg/mL (≈ 2.29 µM).

With `O=C(Nc1ccc(Cl)cc1)c1c(Nc2ccccc2)nn2ccc(-c3ccc4ccccc4c3)nc12`, the result in the assay on MCF7 [1], in the assay with HeLa [7], in the assay with MCF7 [3], in the assay on HCT-116 [8] and in the assay with MCF7 [5] was Active. For the same compound, the IC50 stood at 0.74 µg/mL (≈ 1.51 µM) with MCF7 [2], 0.54 µg/mL (≈ 1.1 µM) in the assay with HCT-116 [4], 1.88 µg/mL (≈ 3.84 µM) with HepG2 and 0.4 µg/mL (≈ 0.816 µM) in the assay with HeLa [6].
